In the library only some 3.7% were active in any assay of this set; here they are far more common.
KCNK9 inh: KCNK9 potassium channel inhibitors, primary screen, HEK293 cells, thallium flux. FluxOR thallium flux fluorescence; active compounds read low. B-score at 10 µM. 310,000 tested, 1.2% active. AID 488922, 2010;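 active = ratio B-score over 3 SD below the library mean, with starting fluorescence within 5 SD of its mean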;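 note: negative B-score means less thallium flux so channel inhibition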
KCNQ1 pot: potentiators or activators of KCNQ1 channel, primary screen, cell-based, thallium flux, high-throughput; Potassium voltage-gated channel subfamily KQT member 1 (Homo sapiens), P51787; CHO-K1 KCNQ1, thallium flux FluxOR fluorescence; active compounds read high; B-score at 10 µM; 310,000 tested, 0.35% active;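 active = fluorescence ratio B-score, a plate-corrected score, at least three library SD, with initial intensity B-score within 5 SD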
Target sequence (P51787 whole entry, looked up): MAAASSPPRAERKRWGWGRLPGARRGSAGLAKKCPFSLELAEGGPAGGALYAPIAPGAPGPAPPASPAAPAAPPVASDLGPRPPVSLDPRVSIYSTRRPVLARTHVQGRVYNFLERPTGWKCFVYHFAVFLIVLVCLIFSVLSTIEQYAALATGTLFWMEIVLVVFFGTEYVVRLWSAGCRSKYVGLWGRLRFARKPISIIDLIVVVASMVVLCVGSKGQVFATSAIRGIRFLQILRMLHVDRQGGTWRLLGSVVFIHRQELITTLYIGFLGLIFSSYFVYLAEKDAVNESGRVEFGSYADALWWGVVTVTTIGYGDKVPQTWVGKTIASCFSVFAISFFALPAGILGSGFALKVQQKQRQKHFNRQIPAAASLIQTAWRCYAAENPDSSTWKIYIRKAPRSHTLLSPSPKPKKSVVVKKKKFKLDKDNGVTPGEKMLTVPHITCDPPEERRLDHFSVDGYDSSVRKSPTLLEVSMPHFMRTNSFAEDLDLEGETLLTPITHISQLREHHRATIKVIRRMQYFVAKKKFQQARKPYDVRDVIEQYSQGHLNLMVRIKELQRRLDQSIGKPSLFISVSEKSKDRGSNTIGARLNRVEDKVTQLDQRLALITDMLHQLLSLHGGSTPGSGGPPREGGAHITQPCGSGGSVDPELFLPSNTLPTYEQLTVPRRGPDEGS
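Assay system: stable KCNQ1 CHO-K1 line; medium: assay buffer, equal DMSO in all wells; timing: 90 min dye loading and 20 min compound exposure, both at room temperature; technique: kinetic FluxOR thallium fluorescence, 10-s 1-Hz baseline, 110-s post-stimulus read; read-out basis: B score of baseline-normalized fluorescence ratio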
Kir21 block: inhibitors of mouse Kir2.1 inward-rectifier potassium channel; Inward rectifier potassium channel 2 (Mus musculus), P35561; HEK293-Kir2.1, FluxOR thallium flux fluorescence; active compounds read low; B-score at 10 µM; 310,000 tested, 0.85% active;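 active = fluorescence ratio B-score at or below minus 3 SD of library scores, with starting-brightness B-score within 2 SD, cut at about -4.2 in these data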;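 note: channel flux triggered by added potassium and thallium sulfate stimulus; B-score of peak minus minimum fluorescence over baseline after thallium stimulus; more negative B-score means stronger Kir2.1 block with less thallium influx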
hERG rescue: hERG rescue from dofetilide block, primary screen, cell-based, CHO-hERG, FluxOR thallium flux, dofetilide IC70 | Voltage-gated inwardly rectifying potassium channel KCNH2 (Homo sapiens), Q12809 | dofetilide IC70 present | activation (rescue from dofetilide block), less the hit threshold, % at 10 µM | 310,000 tested, 0.51% active | AID 1511, 2009;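 active = activation above the mean of controls blocked by dofetilide plus 5 SD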;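 note: thallium influx through hERG after potassium depolarization seen as dye fluorescence rise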
KCNQ1 block: inhibitors of human KCNQ1 channel, primary screen, cell-based, thallium flux, high-throughput; CHO-K1 KCNQ1, FluxOR thallium flux fluorescence; active compounds read high; B-score at 10 µM; 310,000 tested, 1.3% active; AID 2642, 2010;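 active = compounds whose thallium flux B-score, printed positive for inhibition, exceeds three library SD while starting fluorescence stays within three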;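 note: channel opened by potassium depolarization with thallium stimulus after 20 min compound exposure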
KCNK3 inh: human KCNK3 channel inhibitors, primary screen, CHO cells, FluxOR thallium flux, B-score. B-score at 10 µM. 340,000 tested, 0.84% active. FluxOR fluorescence; active compounds read low. Potassium channel subfamily K member 3 (Homo sapiens), O14649. AID 602410, 2012;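 active = B-score under library mean minus 4 SD, starting fluorescence ratio at most library mean plus 5 SD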;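 note: more negative B-score means stronger inhibition of thallium flux through KCNK3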
KCNK9 inh conf: KCNK9 potassium channel inhibitors, confirmation, HEK293 cells, thallium flux, duplicate; 4,900 tested, 43% active; shares compounds with KCNK9 inh; AID 492992, 2010; FluxOR thallium flux fluorescence; inhibition, % at 10 µM;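 active = thallium signal inhibited by more than 5 SD of the compound-free buffer control wells, on both duplicate plates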;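 note: 0% = assay buffer control wells without compound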
Kir2-1 spec: mouse Kir2.1 channel inhibition, confirmation, selectivity assay for KCNK9 modulator project, cell-based, HEK293, thallium flux; shares compounds with KCNK9 inh; AID 492993, 2010; 4,900 tested, 4% active; Kir2.1 cells, FluxOR thallium flux fluorescence; inhibition, % at 10 µM;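 active = thallium signal drop more than 5 SD beyond the mean of the no-compound control wells, seen in both duplicate plates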;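 note: signal is fluorescence rise after thallium addition divided by baseline fluorescence; plate controls were assay buffer only for no effect and full block by chlorpromazine control for full effect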
KCNK9 uninduced: thallium flux in non-induced HEK293 cells, confirmation, counter-screen for KCNK9 inhibitor project, cell-based, second counter screen, non-induced KCNK9-HEK293; shares compounds with KCNK9 inh; AID 492997, 2010; inhibition, % at 10 µM; 4,900 tested, 40% active; FluxOR thallium flux;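 active = thallium signal drop beyond 5 SD of the untreated control mean, on both duplicate plates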;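 note: plate controls were buffer only IC0 wells for no effect and SID17386958 at its maximal inhibitory level for full effect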
* hit, by the source's call.

CCN(CC)S(=O)(=O)c1ccc(C)c(NC(=S)NC2CCCCC2)c1 was read as KCNK9 inh inactive, KCNQ1 pot inactive, Kir21 block -0.16, hERG rescue -8, KCNQ1 block inactive, KCNK3 inh inactive, KCNK9 inh conf inactive, Kir2-1 spec inactive and KCNK9 uninduced inactive.
`Cc1noc(N)c1C(=O)Nc1ccccc1F` gave KCNK9 inh -9.5*, KCNQ1 pot inactive, Kir21 block 1.4, hERG rescue -6, KCNQ1 block inactive, KCNK3 inh inactive, KCNK9 inh conf inactive, Kir2-1 spec inactive and KCNK9 uninduced inactive.
O=C1/C(=C\c2ccc(Br)o2)SC(=Nc2ccccc2)N1c1ccccc1 was read as KCNK9 inh -8.4*, KCNQ1 pot inactive, Kir21 block 0.38, hERG rescue -11, KCNQ1 block inactive, KCNK3 inh inactive, KCNK9 inh conf inactive, Kir2-1 spec inactive and KCNK9 uninduced 37%*.
CCOc1ccc2ccccc2c1C1NC(=O)N(C)C(C)=C1C(=O)OCCOC (stereo not given) was read as KCNK9 inh inactive, KCNQ1 pot inactive, Kir21 block 1.3, hERG rescue -2, KCNQ1 block inactive and KCNK3 inh inactive.
For CC1CCCC(C)N1/N=C/c1ccc(C#N)cc1 (stereo not given) the results were KCNK9 inh inactive, KCNQ1 pot inactive, Kir21 block 1.2, hERG rescue -14, KCNQ1 block inactive and KCNK3 inh inactive.
`C/C(=N\NC(=S)NC(C)C)c1ccccc1` gave KCNK9 inh inactive, KCNQ1 pot inactive, Kir21 block 2.1, hERG rescue -12, KCNQ1 block inactive and KCNK3 inh inactive.
For Cc1cc(C)cc(-n2cccc2/C=C2/C(=N)N3C(=NC2=O)SN=C3S(C)(=O)=O)c1 the results were KCNK9 inh inactive, KCNQ1 pot inactive, Kir21 block 0.23, hERG rescue -19, KCNQ1 block 10*, KCNK3 inh inactive, KCNK9 inh conf inactive, Kir2-1 spec inactive and KCNK9 uninduced inactive.
`Cc1cc2cc(C)c(SCC(=O)NCc3ccco3)nc2cc1C` gave KCNK9 inh inactive, KCNQ1 pot inactive, Kir21 block -1.9, hERG rescue -5, KCNQ1 block inactive and KCNK3 inh inactive.
For Cc1cccc(C(=O)N2CCCC(Nc3ccc(C)c(C)c3)C2)n1 (stereo not given) the results were KCNK9 inh inactive, KCNQ1 pot inactive, Kir21 block 1.5, hERG rescue -6, KCNQ1 block inactive, KCNK3 inh inactive, KCNK9 inh conf inactive, Kir2-1 spec inactive and KCNK9 uninduced inactive.
Screening CC(C)COc1ccc(CSCCNC(=S)Nc2ccccc2)cc1 returned KCNK9 inh inactive, KCNQ1 pot inactive, Kir21 block 3.7, hERG rescue -16, KCNQ1 block 9*, KCNK3 inh inactive, KCNK9 inh conf inactive, Kir2-1 spec inactive and KCNK9 uninduced inactive.

High-throughput results: PubChem, Johns Hopkins Ion Channel Center
